In the library only some 2.4% were active in any assay of this set; here they are far more common.
Rin1 Abl inh – inhibitors of Rin1-Abl protein binding, primary screen, biochemical, TR-FRET | Tyrosine-protein kinase ABL1 (Homo sapiens) + Ras and Rab interactor 1 (Homo sapiens), … | inhibition, % at 7.35 µM | 0.4% of 360,000 active | AID 588664, 2011; in the data active means inhibition above about 5%, passing the limit was not always enough
HNF4A DNA FP – change in binding of human HNF4A to DNA, primary screen, biochemical, fluorescence polarization, FITC-DNA; Hepatocyte nuclear factor 4-alpha (Homo sapiens), P41235; 1 h; activity change, % at 10 µM; 0.3% of 360,000 active; AID 1224865, 2016; in the data active means activity change above about 30%, passing the limit was not always enough
Target sequence (P41235 whole entry, looked up): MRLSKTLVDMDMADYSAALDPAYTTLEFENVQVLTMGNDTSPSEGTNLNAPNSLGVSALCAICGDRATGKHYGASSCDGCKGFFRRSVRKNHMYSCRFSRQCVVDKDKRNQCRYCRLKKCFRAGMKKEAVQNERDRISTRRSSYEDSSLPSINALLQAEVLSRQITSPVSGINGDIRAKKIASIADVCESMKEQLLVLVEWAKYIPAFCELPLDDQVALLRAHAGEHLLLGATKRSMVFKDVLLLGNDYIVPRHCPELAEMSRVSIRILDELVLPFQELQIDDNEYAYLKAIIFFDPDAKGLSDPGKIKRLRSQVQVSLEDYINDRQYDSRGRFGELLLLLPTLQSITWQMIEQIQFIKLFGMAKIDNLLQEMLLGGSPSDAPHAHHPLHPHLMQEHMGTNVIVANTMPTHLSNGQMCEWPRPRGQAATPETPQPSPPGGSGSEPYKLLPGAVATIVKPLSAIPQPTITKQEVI
TPT1 inhibitor – Candida albicans TPT1 enzyme inhibitors, primary screen, biochemical, fluorescence polarization; recombinant caTPT1, FP RNA substrate dephosphorylation; inhibition, % at 5 µM; 0.81% of 300,000 active; AID 1962, 2009;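 active means inhibition above the mean of all tested compounds plus 3 SD, set per screening campaign, cut at about 24% in these data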;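 further: plate controls were DMSO alone for no effect and ferristatin control at 100 nM for full effect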
Rpn11 inh – Rpn11 (PSMD14) deubiquitinase inhibitors, primary screen, biochemical, fluorescence polarization, uHTS; inhibition, % at 20 µM; 0.59% of 360,000 active; 26S proteasome non-ATPase regulatory subunit 14 (Homo sapiens), O00487; human 26S proteasome, Ub4-pepOG fluorescence polarization; 20S core pre-blocked with epoxomicin;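 active means inhibition at 20 µM, scaled to each plate's controls, above about 33%, limit read from the data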
CSN deneddyl inh – inhibitors of CSN-mediated cullin deneddylation, primary screen, biochemical, fluorescence polarization, uHTS. COP9 signalosome complex subunit 5 (Homo sapiens), Q92905. Purified CSN, SCF-Nedd8-OG deneddylation. inhibition, % at 12.5 µM. 0.38% of 360,000 active;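 active means pattern-corrected inhibition above about 35%, with an unprinted fluorescence ratio check between 0.5 and 1.5, limit read from the data, passing the limit was not always enough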;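 further: 0% = enzyme with substrate and 100% = substrate without enzyme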
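Schedule: reaction 90 min, room temperature / Assay system: HEK293T-derived human Csn5 enzyme / Input: Csn5 at 0.24 nM final / Measure: inhibition of Csn5 cleavage, % / Control set: substrate-only high control, full reaction low control / Technique: fluorescence polarization of the substrate / Buffer or medium: Tris/NaCl/DTT buffer, pH 7.5 / Reagent: SCFSkp2-Nedd8OG substrate at 10 nM final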
Neddyl block – inhibitors of cullin neddylation, primary screen, biochemical, TR-FRET, uHTS, NAE and Ubc12. inhibition, % at 25 µM. 0.58% of 360,000 active. AID 651699, 2012. NEDD8-conjugating enzyme Ubc12 (Homo sapiens) + NEDD8-activating enzyme E1 regulatory …; in the data active means inhibition above about 36%
Rin1 Abl conf – Rin1-Abl binding inhibitor retest, confirmation, biochemical, TR-FRET. shares compounds with Rin1 Abl inh. purified proteins. inhibition, % at 7.35 µM. 49% of 1,300 active. AID 602124, 2011
GFP quench – GFP fluorescence inhibitors and quenchers, artefact control for Rin1-Abl interaction inhibitor project, biochemical; shares compounds with Rin1 Abl inh; inhibition, % at 6.75 µM; 8.5% of 1,300 active; inhibitors/quenchers counterscreen;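 further: ABL1-eGFP fusion protein alone without its partner RIN1-SBP; 0% = protein with vehicle and 100% = wells lacking protein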
GFP quench dose – GFP fluorescence inhibitors and quenchers, dose response, artefact control for Rin1-Abl interaction inhibitor project, biochemical; shares compounds with Rin1 Abl inh; GFP fluorescence interference/quenching counterscreen; IC50, µM; 230 tested, under 10 active; call rule not given here;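 further: ABL1-eGFP fusion protein alone without its RIN1 binding partner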
An asterisk follows results filed as active; ! = not active in a repeat. Unless noted, no stated cut-off is given here; in the data, active means inhibition above about 6.5%; inactive means the rest.

Results for Cc1ccc(S(=O)(=O)N2C[C@H]3[C@H]4C(=O)N(c5ccccc5)C(=O)[C@H]4CC(=O)[C@H]3[C@@H]2c2cccc3ccccc23)cc1 ?
Rin1 Abl inh: 48*; HNF4A DNA FP: -5; Rpn11 inh: 17; CSN deneddyl inh: -3; Neddyl block: -25; Rin1 Abl conf: -1; GFP quench: -2

Results for O=C(Nc1cccc(Cl)c1)Nc1cccc(C(=O)O)c1 ?
Rin1 Abl inh: 5.9*; HNF4A DNA FP: -3; TPT1 inhibitor: 3; Rpn11 inh: -6; CSN deneddyl inh: 1; Neddyl block: 2; Rin1 Abl conf: -2; GFP quench: 0

How did Oc1ccc(C2CNCCc3c2cc(O)c(O)c3Cl)cc1 (stereo not drawn) do in these assays?
Rin1 Abl inh: 18*!; HNF4A DNA FP: -3; TPT1 inhibitor: 1; Rpn11 inh: 0; CSN deneddyl inh: -7; Neddyl block: 50*!; Rin1 Abl conf: 30*; GFP quench: 8.4*

Results for COC(=O)c1cccc(NC(=O)c2ccc[n+]([O-])c2)c1 ?
Rin1 Abl inh: 17*; HNF4A DNA FP: 4; TPT1 inhibitor: -2; Rpn11 inh: 0; CSN deneddyl inh: 4; Neddyl block: 2; Rin1 Abl conf: 23*; GFP quench: 1; GFP quench dose: >67

What do the screens show for `Cc1c(C(=O)O)c(O)cc2c1C(=O)c1c(O)c([C@@H]3O[C@H](CO)[C@@H](O)[C@H](O)[C@H]3O)c(O)c(O)c1C2=O`?
Rin1 Abl inh: 21*; HNF4A DNA FP: -5; Rpn11 inh: 3; CSN deneddyl inh: -2; Neddyl block: -65; Rin1 Abl conf: 27*; GFP quench: 5

How did CCOc1ccc(C(=O)Nc2nnc(C(C)C)s2)cc1OCC do in these assays?
Rin1 Abl inh: 7.8*; HNF4A DNA FP: 0; TPT1 inhibitor: -3; Rpn11 inh: -9; CSN deneddyl inh: 0; Neddyl block: -33; Rin1 Abl conf: -3; GFP quench: 0

How did CCC(C(=O)NN1C(=O)c2ccccc2C1=O)c1ccccc1 (stereo not drawn) do in these assays?
Rin1 Abl inh: -7; HNF4A DNA FP: 4; TPT1 inhibitor: 0; Rpn11 inh: 4; CSN deneddyl inh: -8; Neddyl block: -14

How did O=C(NC1(O)C(=O)c2ccccc2C1=O)c1c(Cl)cccc1Cl do in these assays?
Rin1 Abl inh: 14*; HNF4A DNA FP: 10; TPT1 inhibitor: 1; Rpn11 inh: 9; CSN deneddyl inh: 9; Neddyl block: -7; Rin1 Abl conf: 28*; GFP quench: 2; GFP quench dose: >68

What do the screens show for `COc1ccc(CCNC(=O)CCCn2ncn3c(cc4occc43)c2=O)c(OC)c1`?
Rin1 Abl inh: -4; HNF4A DNA FP: 6; TPT1 inhibitor: 0; Rpn11 inh: 4; CSN deneddyl inh: 0; Neddyl block: -22

What do the screens show for `CCCCCCNC(=O)c1cn(CC)c2cc(N3CCN(C)CC3)c(F)cc2c1=O`?
Rin1 Abl inh: 2; HNF4A DNA FP: 8; TPT1 inhibitor: -1; Rpn11 inh: -1; CSN deneddyl inh: 1

What do the screens show for `CCN(C(=O)COC(=O)c1cc2ccccc2cc1OC)c1c(N)n(Cc2ccccc2)c(=O)[nH]c1=O`?
Rin1 Abl inh: 3; HNF4A DNA FP: 0; Rpn11 inh: 3; CSN deneddyl inh: 3; Neddyl block: 56*

How did CC1CN(C(=O)c2ccc(NS(=O)(=O)c3ccc(C(C)(C)C)cc3)cc2)CC(C)O1 (stereo not drawn) do in these assays?
Rin1 Abl inh: -1; HNF4A DNA FP: -2; Rpn11 inh: -6; CSN deneddyl inh: 0; Neddyl block: 7

How did COc1ccc(C(=O)NCCc2ccccc2)cc1OC do in these assays?
Rin1 Abl inh: -1; HNF4A DNA FP: -5; TPT1 inhibitor: -1; Rpn11 inh: 2; CSN deneddyl inh: 1; Neddyl block: 2

How did NC1=NC(=O)/C(=C/c2cccc(-c3ccc(S(N)(=O)=O)cc3)c2)S1 do in these assays?
Rin1 Abl inh: 2; HNF4A DNA FP: 5; TPT1 inhibitor: -3; Rpn11 inh: -4; CSN deneddyl inh: 1; Neddyl block: -18

What do the screens show for `COc1ccccc1OCC(=O)Nc1cc(C(F)(F)F)ccc1-n1cncn1`?
Rin1 Abl inh: -2; HNF4A DNA FP: 6; TPT1 inhibitor: 0; Rpn11 inh: -1; CSN deneddyl inh: -2; Neddyl block: 12

How did COCCCN1C(=O)C(CC(=O)NC2CCCCC2)CC(C(=O)N2CCOCC2)=C1C (stereo not drawn) do in these assays?
Rin1 Abl inh: -2; HNF4A DNA FP: 6; Rpn11 inh: -1; CSN deneddyl inh: 0; Neddyl block: -9

How did CCOC(=O)N1CCN(C(=O)c2ccc3oc(CCc4ccccc4)nc3c2)CC1 do in these assays?
Rin1 Abl inh: -4; HNF4A DNA FP: -1; Rpn11 inh: 6; CSN deneddyl inh: 2; Neddyl block: 5

What do the screens show for `c1ccc2nc(N3CCOCC3)cnc2c1`?
Rin1 Abl inh: -2; HNF4A DNA FP: 1; TPT1 inhibitor: 4; Rpn11 inh: -2; CSN deneddyl inh: -2; Neddyl block: -9

How did COc1ccc(C(=O)COC(=O)CCN=C2NS(=O)(=O)c3ccccc32)c(OC)c1 do in these assays?
Rin1 Abl inh: -1; HNF4A DNA FP: 3; TPT1 inhibitor: -1; Rpn11 inh: 3; CSN deneddyl inh: 1; Neddyl block: -108

Results for CCOC(=O)C1=C(C)OC2(O)c3ccccc3C(=O)C12O (stereo not drawn) ?
Rin1 Abl inh: 22*; HNF4A DNA FP: 1; TPT1 inhibitor: 1; Rpn11 inh: 15; CSN deneddyl inh: 4; Neddyl block: -5; Rin1 Abl conf: 36*; GFP quench: 0; GFP quench dose: >68

Results for Cc1ccccc1NC(=O)Cc1nnc(SCC(=O)NC2CCCCC2)n1C ?
Rin1 Abl inh: 1; HNF4A DNA FP: 2; TPT1 inhibitor: 1; Rpn11 inh: 3; CSN deneddyl inh: 1; Neddyl block: 8

Source: PubChem
